Measured values from ChEMBL document CHEMBL5712901, “DOT1L inhibition blocks multiple myeloma cell proliferation by suppressing IRF4-MYC signaling” (2019).
Active and inactive are the calls of the source. The calls are words filed in the database; no cut-off is given here.

How the values were obtained:
KMS-12-PE = assay: Antiproliferative activity against human KMS-12-PE cells treated upto 14 days with replacement of fresh medium containing drug every 3 to 4 days by cell counting kit-8 method; format: functional, cell-based; conditions: time <= 14.0 day
Method in brief: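 Screen of histone methylation modifier inhibitors in 6-well plates at 3 × 10^4 to 1 × 10^5 cells/well. Drug at 1 μM or DMSO for up to 14 days, with medium and drug refreshed every 3-4 days. CCK-8 read on days 3-4 and 11-14. Values normalized to DMSO; mean of 5 replications ± SEM; unpaired two-sided t-test.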

RPMI-8226 [1] = assay: Upregulation of CACNB3 gene in human RPMI-8226 cells at 1 uM for 6 days by; format: functional, cell-based; conditions: time 6.0 day
RPMI-8226 [2] = assay: Upregulation of CCL2 gene in human RPMI-8226 cells at 1 uM for 6 days by; format: functional, cell-based; conditions: time 6.0 day
RPMI-8226 [3] = assay: Upregulation of CHRNA6 gene in human RPMI-8226 cells at 1 uM for 6 days by; format: functional, cell-based; conditions: time 6.0 day
Method in brief: (§1)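 Human myeloma lines RPMI-8226 and MM.1S exposed to 1 μM DOT1L inhibitor, or DMSO, for 6 days. Whole-genome expression profiled on gene expression microarray.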

RPMI-8226 [4] = assay: Upregulation of EMID1 gene in human RPMI-8226 cells at 1 uM for 6 days by; format: functional, cell-based; conditions: time 6.0 day; method in brief: as §1
RPMI-8226 [5] = assay: Upregulation of IGFBP6 gene in human RPMI-8226 cells at 1 uM for 6 days by; format: functional, cell-based; conditions: time 6.0 day
RPMI-8226 [6] = assay: Upregulation of IL13RA1 gene in human RPMI-8226 cells at 1 uM for 6 days by; format: functional, cell-based; conditions: time 6.0 day
RPMI-8226 [7] = assay: Upregulation of ISG15 gene in human RPMI-8226 cells at 1 uM for 6 days by; format: functional, cell-based; conditions: time 6.0 day
RPMI-8226 [8] = assay: Upregulation of NEURL1B gene in human RPMI-8226 cells at 1 uM for 6 days by; format: functional, cell-based; conditions: time 6.0 day
RPMI-8226 [9] = assay: Upregulation of NXF3 gene in human RPMI-8226 cells at 1 uM for 6 days by; format: functional, cell-based; conditions: time 6.0 day
RPMI-8226 [10] = assay: Upregulation of POPDC2 gene in human RPMI-8226 cells at 1 uM for 6 days by; format: functional, cell-based; conditions: time 6.0 day
RPMI-8226 [11] = assay: Upregulation of RGS1 gene in human RPMI-8226 cells at 1 uM for 6 days by; format: functional, cell-based; conditions: time 6.0 day
RPMI-8226 [12] = assay: Upregulation of SAP30L gene in human RPMI-8226 cells at 1 uM for 6 days by; format: functional, cell-based; conditions: time 6.0 day
RPMI-8226 [13] = assay: Upregulation of SERPINB1 gene in human RPMI-8226 cells at 1 uM for 6 days by; format: functional, cell-based; conditions: time 6.0 day
RPMI-8226 [14] = assay: Upregulation of SOAT2 gene in human RPMI-8226 cells at 1 uM for 6 days by; format: functional, cell-based; conditions: time 6.0 day
MM1.S [15] = assay: Upregulation of CAPN2 gene in human MM1.S cells at 1 uM for 6 days by; format: functional, cell-based; conditions: time 6.0 day
MM1.S [16] = assay: Upregulation of CCDC74B gene in human MM1.S cells at 1 uM for 6 days by; format: functional, cell-based; conditions: time 6.0 day
MM1.S [17] = assay: Upregulation of CCL2 gene in human MM1.S cells at 1 uM for 6 days by; format: functional, cell-based; conditions: time 6.0 day
MM1.S [18] = assay: Upregulation of CCR2 gene in human MM1.S cells at 1 uM for 6 days by; format: functional, cell-based; conditions: time 6.0 day
MM1.S [19] = assay: Upregulation of CCR5 gene in human MM1.S cells at 1 uM for 6 days by; format: functional, cell-based; conditions: time 6.0 day
MM1.S [20] = assay: Upregulation of CMTM3 gene in human MM1.S cells at 1 uM for 6 days by; format: functional, cell-based; conditions: time 6.0 day; method in brief: as §1
MM1.S [21] = assay: Upregulation of DDIT4L gene in human MM1.S cells at 1 uM for 6 days by; format: functional, cell-based; conditions: time 6.0 day; method in brief: as §1
MM1.S [22] = assay: Upregulation of EMID1 gene in human MM1.S cells at 1 uM for 6 days by; format: functional, cell-based; conditions: time 6.0 day; method in brief: as §1
MM1.S [23] = assay: Upregulation of FCGR2B gene in human MM1.S cells at 1 uM for 6 days by; format: functional, cell-based; conditions: time 6.0 day; method in brief: as §1
MM1.S [24] = assay: Upregulation of FNBP1L gene in human MM1.S cells at 1 uM for 6 days by; format: functional, cell-based; conditions: time 6.0 day; method in brief: as §1
MM1.S [25] = assay: Upregulation of GTF2IRD2 gene in human MM1.S cells at 1 uM for 6 days by; format: functional, cell-based; conditions: time 6.0 day; method in brief: as §1
MM1.S [26] = assay: Upregulation of HLA-DPB1 gene in human MM1.S cells at 1 uM for 6 days by; format: functional, cell-based; conditions: time 6.0 day; method in brief: as §1
MM1.S [27] = assay: Upregulation of IFITM1 gene in human MM1.S cells at 1 uM for 6 days by; format: functional, cell-based; conditions: time 6.0 day
MM1.S [28] = assay: Upregulation of MS4A4A gene in human MM1.S cells at 1 uM for 6 days by; format: functional, cell-based; conditions: time 6.0 day
MM1.S [29] = assay: Upregulation of MYOF gene in human MM1.S cells at 1 uM for 6 days by; format: functional, cell-based; conditions: time 6.0 day
MM1.S [30] = assay: Upregulation of POPDC2 gene in human MM1.S cells at 1 uM for 6 days by; format: functional, cell-based; conditions: time 6.0 day
MM1.S [31] = assay: Upregulation of PYCARD gene in human MM1.S cells at 1 uM for 6 days by; format: functional, cell-based; conditions: time 6.0 day
MM1.S [32] = assay: Upregulation of SGK1 gene in human MM1.S cells at 1 uM for 6 days by; format: functional, cell-based; conditions: time 6.0 day
MM1.S [33] = assay: Upregulation of TP53I11 gene in human MM1.S cells at 1 uM for 6 days by; format: functional, cell-based; conditions: time 6.0 day
MM1.S [34] = assay: Upregulation of ZSCAN31 gene in human MM1.S cells at 1 uM for 6 days by; format: functional, cell-based; conditions: time 6.0 day
RPMI-8226 [35] = assay: Antitumor activity against compound pretreated cells human RPMI-8226 cells at 1 uM for 3 days xenografted in SCID mouse assessed as reduction of tumor volume measured upto 36 days; format: functional, cell-based; conditions: time 39.0 day
Method in brief: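 Ex vivo pretreatment: RPMI-8226 cells exposed to 1 μM DOT1L inhibitor or DMSO for 3 days. Then 1 × 10^7 cells in 200 μl RPMI-1640 injected subcutaneously into the thighs of 6-week-old C.B-17 SCID mice, with drug-treated cells in the left thigh and DMSO cells in the right. Tumor measured every 3 days by calipers; volume = length × width²/2; n = 5, mean ± SEM.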

RPMI-8226 [36] = assay: Induction of cell cycle arrest in human RPMI-8226 cells assessed as decrease in accumulation of cells at S phase at 1 uM for 6 days; format: functional, cell-based; conditions: time 6.0 day
Method in brief: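 Flow cytometric cell cycle analysis of RPMI-8226 and MM.1S cells treated with 1 μM DOT1L inhibitor or DMSO for 6 days. Sub-G1, G0-G1 and S phase populations scored. Summary is from 3 replications, mean ± SEM.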

RPMI-8226 [37] = assay: Induction of apoptosis in human RPMI-8226 cells assessed as early apoptotic cells at 1 uM for 6 days by annexin-V based propidium iodide staining based flow cytometric analysis (reference value: 8.16%); format: functional; conditions: time 6 day
RPMI-8226 [38] = assay: Induction of apoptosis in human RPMI-8226 cells assessed as early apoptotic cells at 1 uM for 3 days by annexin-V based propidium iodide staining based flow cytometric analysis (reference value: 3.02%); format: functional; conditions: time 3 day
MM1.S [39] = assay: Induction of apoptosis in human MM1.S cells assessed as necrotic cells at 1 uM for 3 days by annexin-V based propidium iodide staining based flow cytometric analysis (reference value: 0.064%); format: functional; conditions: time 3 day
RPMI-8226 [40] = assay: Upregulation of IFN in human RPMI-8226 cells assessed as increase in ISG15 gene at 1 uM for 6 days by qRT-PCR analysis; format: functional, cell-based; conditions: time 6.0 day

CC(C)N(CCCNC(=O)Nc1ccc(C(C)(C)C)cc1)C[C@H]1O[C@@H](n2cc(Br)c3c(N)ncnc32)[C@H](O)[C@@H]1O
Activity (KMS-12-PE): inactive
Activity (RPMI-8226 [1]): Active
Activity (RPMI-8226 [2]): Active
Activity (RPMI-8226 [3]): Active
Activity (RPMI-8226 [4]): Active
Activity (RPMI-8226 [5]): Active
Activity (RPMI-8226 [6]): Active
Activity (RPMI-8226 [7]): Active
Activity (RPMI-8226 [8]): Active
Activity (RPMI-8226 [9]): Active
Activity (RPMI-8226 [10]): Active
Activity (RPMI-8226 [11]): Active
Activity (RPMI-8226 [12]): Active
Activity (RPMI-8226 [13]): Active
Activity (RPMI-8226 [14]): Active
Activity (MM1.S [15]): Active
Activity (MM1.S [16]): Active
Activity (MM1.S [17]): Active
Activity (MM1.S [18]): Active
Activity (MM1.S [19]): Active
Activity (MM1.S [20]): Active
Activity (MM1.S [21]): Active
Activity (MM1.S [22]): Active
Activity (MM1.S [23]): Active
Activity (MM1.S [24]): Active
Activity (MM1.S [25]): Active
Activity (MM1.S [26]): Active
Activity (MM1.S [27]): Active
Activity (MM1.S [28]): Active
Activity (MM1.S [29]): Active
Activity (MM1.S [30]): Active
Activity (MM1.S [31]): Active
Activity (MM1.S [32]): Active
Activity (MM1.S [33]): Active
Activity (MM1.S [34]): Active

CC(C)N(C[C@H]1O[C@@H](n2cnc3c(N)ncnc32)[C@H](O)[C@@H]1O)[C@H]1C[C@@H](CCc2nc3cc(C(C)(C)C)ccc3[nH]2)C1 [PINOMETOSTAT]
Activity (RPMI-8226 [35]): Active
Activity (RPMI-8226 [36]): Active
Activity (RPMI-8226 [37]): 15%
Activity (RPMI-8226 [38]): 7.39%
Activity (MM1.S [39]): 0.06%
Activity (RPMI-8226 [40]): Active
